High-throughput results (PubChem BioAssay)
CR mimetic SO – reduction of superoxide in aged yeast, primary screen, HTS; S. cerevisiae aged cells, superoxide DHE fluorescence; active compounds read low; superoxide response (% of plate mean), % at 10 µM; 0.18% of 330,000 active; AID 2690, 2010;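 active = superoxide response under a set limit, about three screen SD below normal, cut at about 65% in these data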;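 note: yeast aged for seven days with compound at 30 °C before DHE staining; 100% = average MFI of all compound-treated wells on the plate with controls excluded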
TRPC6 act – mouse TRPC6 channel activators, primary screen, cell-based, HEK293, membrane potential dye; Short transient receptor potential channel 6 (Mus musculus), Q61143; HEK293-TRPC6 membrane potential dye fluorescence; active compounds read high; B-score at 10 µM; 0.13% of 310,000 active;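 active = B-score of the integrated fluorescence ratio above library mean plus 3 SD, and starting fluorescence ratio within library mean plus 5 SD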;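 note: higher score means more depolarization so channel activation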
Target sequence (Q61143 whole entry, looked up): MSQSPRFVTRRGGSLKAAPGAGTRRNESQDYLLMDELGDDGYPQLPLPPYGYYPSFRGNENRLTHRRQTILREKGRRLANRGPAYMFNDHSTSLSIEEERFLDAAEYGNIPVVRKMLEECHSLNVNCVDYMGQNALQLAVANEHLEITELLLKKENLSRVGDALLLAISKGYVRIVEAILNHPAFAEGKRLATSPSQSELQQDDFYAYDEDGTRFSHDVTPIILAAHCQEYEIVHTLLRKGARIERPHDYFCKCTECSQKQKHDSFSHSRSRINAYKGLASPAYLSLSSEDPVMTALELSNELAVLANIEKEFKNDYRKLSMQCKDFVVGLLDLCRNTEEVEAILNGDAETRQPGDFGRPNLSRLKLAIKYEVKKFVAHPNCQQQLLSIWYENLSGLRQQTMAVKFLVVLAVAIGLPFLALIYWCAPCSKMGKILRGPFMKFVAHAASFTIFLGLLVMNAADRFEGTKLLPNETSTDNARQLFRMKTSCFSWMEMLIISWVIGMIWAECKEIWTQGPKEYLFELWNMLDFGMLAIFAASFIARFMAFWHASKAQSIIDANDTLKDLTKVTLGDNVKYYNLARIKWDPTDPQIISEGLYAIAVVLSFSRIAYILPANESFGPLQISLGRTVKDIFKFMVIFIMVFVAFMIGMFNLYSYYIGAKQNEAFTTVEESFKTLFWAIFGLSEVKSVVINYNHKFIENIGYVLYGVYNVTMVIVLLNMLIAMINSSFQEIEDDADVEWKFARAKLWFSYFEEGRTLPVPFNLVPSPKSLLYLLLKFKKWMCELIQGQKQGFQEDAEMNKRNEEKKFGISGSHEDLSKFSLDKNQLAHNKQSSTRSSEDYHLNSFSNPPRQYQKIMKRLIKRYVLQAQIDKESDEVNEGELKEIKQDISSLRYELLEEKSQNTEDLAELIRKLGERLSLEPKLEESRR
TRPC4 agonist – activators of mouse TRPC4 channel, primary screen, Fluo4 calcium, HEK293 TRPC4beta/mu-opioid cells; Short transient receptor potential channel 4 (Mus musculus), Q9QUQ5; Fluo4 calcium fluorescence; active compounds read high; B-score at 10 µM; 0.49% of 310,000 active;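 active = B-score above 5 SD of library B-scores, and initial fluorescence ratio not above library mean plus 5 SD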;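 note: positive B-score marks a calcium rise read as TRPC4 activation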
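System: HEK293 cells stably co-expressing mouse TRPC4beta and mu-opioid receptor; Schedule: Fluo4 dye loading 45 min at room temperature, 110 s recording; Detection: Fluo4 fluorescence, kinetic; Evaluation: B-scored integrated calcium fluorescence ratio; Controls: buffer (low) and maximal DAMGO (high).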
TRPC4 PAM – positive allosteric modulators of TRPC4, primary screen, cell-based, mouse TRPC4beta, HEK293 mu-opioid, Fluo-4 calcium; AID 2227, 2009; DAMGO EC20, Fluo-4 Ca2+ flux; active compounds read high; B-score at 10 µM; 0.42% of 310,000 active; Short transient receptor potential channel 4 (Mus musculus), Q9QUQ5;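 active = B-score of calcium response area above 5 SD of library B-scores, with initial fluorescence ratio within 5 SD of library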;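 note: B-score of integrated fluorescence ratio over time as area under calcium response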
TRPC6 inh – mouse TRPC6 channel inhibitors, primary screen, cell-based, HEK293, membrane potential dye; Short transient receptor potential channel 6 (Mus musculus), Q61143; ACh-evoked depolarization; active compounds read low; B-score at 10 µM; 1.1% of 310,000 active;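 active = B-score under library mean minus 3 SD, initial fluorescence not abnormally high, positive integrated signal ratio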;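 note: B-score derived from integrated fluorescence ratio over the kinetic read; more negative B-score means stronger inhibition of depolarization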
TRPC4 inh – inhibitors of mouse TRPC4 channel, primary screen, Fluo4 calcium, HEK293 TRPC4beta/mu-opioid cells. Short transient receptor potential channel 4 (Mus musculus), Q9QUQ5. DAMGO-evoked Fluo4 calcium flux; active compounds read low. B-score at 10 µM. 0.39% of 300,000 active;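 active = B-score over 3 SD under the library average, no early fluorescence shift, positive overall ratio signal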
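Assay system: Stable TRPC4beta/mu-opioid receptor HEK293 cells | Reagent: DAMGO in two steps, submaximal then maximal | Compound dosing: Single concentration per test compound | Signal: Fluo4 Ca2+ flux fluorescence | Evaluation: Per-well B score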
TRPC4 spec 2 – second check of whether TRPC6 inhibitors also affect mouse TRPC4; HEK293 TRPC4/MOR, membrane potential dye fluorescence; channel activated by saturating DAMGO dose; inhibition, % at 10 µM; shares compounds with TRPC6 inh; AID 2776; 42% of 920 active;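 active = compounds whose fluorescence signal differed from control wells by over 3 SD, either direction, in both duplicate plates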
TRPC4 spec – mouse TRPC4 modulation by TRPC6 hits, confirmation, selectivity assay for TRPC6 inhibitor project, cell-based, HEK293 TRPC4/mu-opioid, membrane potential dye; shares compounds with TRPC6 inh; AID 2777, 2010; membrane potential fluorescence; 61% of 920 active; activity change, negative = inhibition, % at 10 µM;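 active = rise or fall in signal beyond 3 SD of buffer-only wells in both replicate plates, either sign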;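 note: integrated kinetic ratio of fluorescence range over baseline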
HEK293 MPD ctr 2-1 – nonspecific membrane potential effects, parental HEK293, confirmation, counter-screen for TRPC6 inhibitor project, cell-based, second counter screen | shares compounds with TRPC6 inh | parental HEK293 membrane potential dye fluorescence; maximal acetylcholine challenge after compound addition | signal change vs control, % at 10 µM | 31% of 920 active | AID 2779, 2010;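 active = membrane potential signal moving either way by over 3 SD of the maximum-effect control, in both duplicate plates, meaning non-specific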
HEK293 MPD ctr-1 – membrane potential modulation in parental HEK293, confirmation, counter-screen for TRPC6 inhibitor project, cell-based. membrane potential signal change, % at 10 µM. 60% of 920 active. shares compounds with TRPC6 inh. parental HEK293 membrane potential dye fluorescence;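 active = membrane potential signal shifting up or down by more than 3 SD of buffer-only wells, on both duplicate plates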
HEK293 MPD ctr-2 – parental HEK293 membrane potential modulation, confirmation, counter-screen for TRPC6 modulator project, cell-based. shares compounds with TRPC6 inh. membrane potential dye fluorescence. membrane potential signal change, % at 10 µM. 51% of 2,400 active. AID 488924, 2010;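 active = membrane potential signal moves up or down beyond 5 SD from buffer-only wells, on both duplicate plates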
HEK293 MPD ctr 2-2 – second check of TRPC6 modulator effects in parental HEK293 cells; shares compounds with TRPC6 inh; membrane potential dye fluorescence; after compound, maximal acetylcholine stimulation; inhibition, % at 10 µM; 14% of 2,400 active;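 active = membrane potential signal drops by more than 5 SD from the mean control signal, in both duplicate plates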;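 note: plate controls were acetylcholine ECmax control wells for no effect and buffer only wells for full effect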
TRPC4 ctr mod – TRPC4 modulation by TRPC6 hit compounds, confirmation, selectivity assay for TRPC6 modulator project, cell-based, HEK293 TRPC4/mu-opioid, membrane potential dye, mouse | AID 488927, 2010 | shares compounds with TRPC6 inh | membrane potential fluorescence | 69% of 2,400 active | percent change from control (negative = decrease, positive = increase), % at 10 µM;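 active = membrane potential signal moved up or down beyond 5 SD of buffer control wells, in both duplicate plates, actives on both sides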;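 note: plate controls were assay buffer wells for no effect and DAMGO maximal-effect wells for full effect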
TRPC4/MOR inh 2 – mouse TRPC4 off-target activity of TRPC6 modulators, second screen; shares compounds with TRPC6 inh; HEK293 TRPC4/mu-opioid, membrane potential dye fluorescence; stimulated with maximal-effect DAMGO; inhibition, % at 10 µM; 55% of 2,400 active;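 active = drop in membrane potential signal beyond 5 SD of the control wells in both duplicate plates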;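 note: TRPC4 counter screen for TRPC6 hits run under conditions tuned for TRPC6 not TRPC4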
TRPC6 block conf – mouse TRPC6 channel inhibitors, confirmation, HEK293 cells, membrane potential dye, duplicate; shares compounds with TRPC6 inh; ACh-evoked depolarization; inhibition, % at 10 µM; 43% of 3,300 active;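 active = fluorescence ratio falls more than 5 SD below the full-stimulation control mean, in both duplicate runs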;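 note: integrated fluorescence ratio of peak minus minimum over baseline after agonist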
TRPC6 act conf – mouse TRPC6 channel activators, confirmation, HEK293 cells, membrane potential dye, duplicate; shares compounds with TRPC6 inh; 11% of 2,800 active; AID 488961, 2010; activation, % at 10 µM; HEK293-TRPC6 membrane potential dye fluorescence, FDSS;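 active = ratio signal rise beyond 5 SD above unstimulated control wells' mean, seen in both duplicate runs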;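 note: plate controls were buffer EC0 wells for no effect and acetylcholine ECmax response for full effect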
The depositor's hits bear a star; i = inactive; / = no result shown. Sampled rows, rich in hits. Any-hit rate of the full collection: about 2.3%.

SMILES | CR mimetic SO | TRPC6 act | TRPC4 agonist | TRPC4 PAM | TRPC6 inh | TRPC4 inh | HEK293 MPD ctr-2 | HEK293 MPD ctr 2-2 | TRPC4 ctr mod | TRPC4/MOR inh 2 | TRPC6 block conf | TRPC6 act conf | others
c1ccc(-c2nn3c(C4CCCCC4)nnc3s2)nc1 | 114 | i | i | i | i | i | / | / | / | / | / | /
CC[N+](C)(C)CC/C=C1/c2ccccc2Sc2ccc(Cl)cc21 | 105 | i | i | i | -8.8* | i | / | / | / | / | 79%* | i | TRPC4 spec 2=i;TRPC4 spec=-11%*;HEK293 MPD ctr 2-1=i;HEK293 MPD ctr-1=i
COc1ccc(-c2cn3cccc(C)c3n2)cc1F | 103 | i | i | i | -8* | i | / | / | / | / | i | i | TRPC4 spec 2=i;TRPC4 spec=i;HEK293 MPD ctr 2-1=4.5%*;HEK293 MPD ctr-1=-198%*
COC(=O)c1ccc2c(C)c(C3(O)CCCCC3)[nH]c2c1 | 94 | / | / | / | / | / | / | / | / | / | / | /
CN(CCc1ccccn1)C(=O)CCC1CCCN(C(=O)c2c(F)ccc(F)c2F)C1 (stereo not given) | 101 | i | i | i | i | i | / | / | / | / | / | /
C=CCNC(=O)c1cccc2c1C(=O)c1ccc(N3CCOCC3)cc1S2(=O)=O | 116 | / | / | / | / | / | / | / | / | / | / | /
CS(=O)(=O)Nc1ccc2c(c1)C(=O)OC2 | 107 | i | i | i | i | i | / | / | / | / | / | /
Cc1cc(-c2ccc(/C=N/n3cnnc3)o2)c(C)c([N+](=O)[O-])c1 | 103 | i | i | i | -6* | i | -221%* | 71%* | -44%* | 58%* | 48%* | i
OCCCC1CCCN(Cc2cn[nH]c2-c2ccc(F)cc2F)C1 (stereo not given) | 94 | i | i | i | i | i | / | / | / | / | / | /
N#Cc1cc2c(=O)n3ccccc3nc2n(CCCN2CCOCC2)c1=O | 104 | i | i | i | -12* | i | -285%* | 85%* | -48%* | 49%* | 56%* | i
Cn1nc(C(=O)N2CCN(c3ccccc3)CC2)c2c1-c1ccccc1S(=O)(=O)C2 | 98 | i | i | i | i | i | / | / | / | / | / | /
CCN(CC)CCC/C(=N\O)C(O)(c1ccccc1)c1ccccc1 | 90 | i | i | i | -9.4* | i | / | / | / | / | 88%* | i | TRPC4 spec 2=i;TRPC4 spec=0.0%*;HEK293 MPD ctr 2-1=-37%*;HEK293 MPD ctr-1=i
CC1CCN(CC(=O)Nc2ccc(N3CCCCCC3)cc2)CC1 | 95 | i | i | i | -5.4* | i | i | i | -17%* | 38%* | i | i
COc1ccccc1N1CCN(C/C=C/c2ccc(N(C)C)cc2)CC1 | 91 | i | i | i | -7.5* | i | / | / | / | / | i | i | TRPC4 spec 2=68%*;TRPC4 spec=-10%*;HEK293 MPD ctr 2-1=i;HEK293 MPD ctr-1=-247%*
O=C(c1cccnc1)N1CCN(Cc2cccc(F)c2)CC1 | 97 | i | i | i | i | i | / | / | / | / | / | /
COc1ccc(S(=O)(=O)n2ccc(C(C)Oc3ccc(-c4ccccc4)c(F)c3)n2)cc1 (stereo not given) | 91 | i | i | i | i | i | / | / | / | / | / | /
Cc1cccc(NC(=S)NC2CC3CCCC(C2)N3Cc2cccs2)c1 (stereo not given) | 92 | i | i | i | -7* | i | / | / | / | / | i | i | TRPC4 spec 2=i;TRPC4 spec=i;HEK293 MPD ctr 2-1=i;HEK293 MPD ctr-1=-0.4%*
COc1cccc(OC)c1OCCNCC1COc2ccccc2O1 (stereo not given) | 101 | i | i | i | -5.6* | i | 144%* | i | 27%* | 38%* | i | /
Cc1ccc(CNCCC2=CCCCC2)cc1 | 84 | i | i | i | -7.1* | i | / | / | / | / | i | i | TRPC4 spec 2=i;TRPC4 spec=i;HEK293 MPD ctr 2-1=i;HEK293 MPD ctr-1=i
CCCCCNc1nc(NCCCO)c(C#N)c2c1CN(C)CC2 | 98 | i | i | i | -5.6* | i | -100%* | i | -27%* | i | i | i
C/C(=N\NC(=O)c1cccc([N+](=O)[O-])c1)c1cccs1 | 115 | i | i | i | i | i | / | / | / | / | / | /
C=CCN1C(=O)/C(=C2/Sc3ccccc3N2CC)SC1=S | 95 | i | i | i | i | i | / | / | / | / | / | /
COc1ccc(-c2cc3nc4n(c(=O)c3s2)CCC4)cc1 | 95 | i | i | i | i | i | / | / | / | / | / | /
